The values below come from PMC6583925 (Journal of medicinal chemistry, 2019).

The structures appear in SMILES notation. Bounds are passed on as bounds.

The test system of one data set is THP1 cells. The data set is described as follows: cell viability assay. The format is cell-based, human. To be noted: 72 h, CellTiter-Glo. In a few lines:
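THP-1 cells maintained in RPMI 1640 with 10% heat-inactivated FBS and 0.05 mM 2-mercaptoethanol at 2×105 to 1×10^6 cells/ml. Seeded at 3,000 cells per well; test compound added after 24 h at final 0.1 to 10 μM. After 72 h incubation, viability was read by CellTiter-Glo luminescence and normalized to vehicle-treated controls.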
In general terms: ATP-based viability assays read luminescence as a measure of living cells.

The next data set relates to serine hydrolases. As to the kind of experiment: selectivity by gel-based ABPP with FP-Rh in mouse brain proteome. To be noted: FP-Rh probe. The data set is classed as biochemical. An outline of the steps:
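Mouse brain homogenised in DPBS and cleared at 1,400 × g. Membranes pelleted at 16,000 × g (45 min, 4 °C) and resuspended in DPBS; used at 1 mg/mL. Test compound pretreatment: (thio)ureas 20 min at room temperature, NHH-carbamates 45 min at 37 °C. FP-Rh labelling (1 μM final) 45 min at 37 °C. Readout: 10% SDS-PAGE, in-gel fluorescence, band intensities quantified.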

The next data set deals with T1, ABHD12 (Homo sapiens, UniProt Q8N2K0).
T1 sequence (Q8N2K0 1-398): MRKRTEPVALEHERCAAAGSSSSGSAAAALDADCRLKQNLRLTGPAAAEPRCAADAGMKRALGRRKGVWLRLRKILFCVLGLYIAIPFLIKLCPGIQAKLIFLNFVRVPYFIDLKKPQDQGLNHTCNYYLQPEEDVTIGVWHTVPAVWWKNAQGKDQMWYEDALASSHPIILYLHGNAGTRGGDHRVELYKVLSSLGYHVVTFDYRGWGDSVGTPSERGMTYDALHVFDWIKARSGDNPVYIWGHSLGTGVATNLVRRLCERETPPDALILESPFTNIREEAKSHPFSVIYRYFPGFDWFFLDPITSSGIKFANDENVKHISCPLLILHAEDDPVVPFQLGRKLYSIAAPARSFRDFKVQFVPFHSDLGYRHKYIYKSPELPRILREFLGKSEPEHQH
To be noted: cited from earlier work.

Data set [1] deals with brain lyso-PS/PI and C20:4 PS content. The note with it: mice; cited from earlier work.
In data set [2] the test system is lymphocytic choriomeningitis virus (LCMV) clone 13. The note with it: mice; cited from earlier work.
Data set [3] deals with broader panel of cell lines. The data set is described as follows: cell viability assay. The data set is classed as cell-based. The note with it: all cell lines, 72 h.
In another data set the test system is THP-1 macrophages. As to the kind of experiment: cytokine measurements in M1-polarized THP-1 macrophages. The note with it: M1 stage THP-1 macrophages; DO264 0.1, 0.5, 1 μM, DO271 1 μM; 6 and 24 h. The data set is classed as cell-based, human.
The conditions of data set [4]: mice, four weeks of inhibitor treatment; cited from earlier work.
The conditions of data set [5]: 30 mg/kg, cited from earlier work.

On to `FC(F)(F)Oc1ccc(Oc2ccnc(N3CCC(NC(=S)Nc4cccnc4)CC3)c2Cl)c(Cl)c1` [DO264], for which the “concentration that impaired the viability of THP1 cells” value with THP1 cells is not below 5 µM. Besides, the “selectivity / off-targets among serine hydrolases” value with serine hydrolases is “excellent selectivity over other serine hydrolases”. In addition, at ABHD12, the “concentration giving full engagement of ABHD12” value was 1 µM. Moreover, in data set [1], the “brain lyso-PS/PI and C20:4 PS content” value was “substantial elevations”. Besides, the “immunological responses to LCMV clone 13 infection” value in data set [2] is “heightened immunological responses”. Moreover, the “cytotoxicity at 1 μM” value in [3] is on record as “without displaying cytotoxicity”. Moreover, in the data set with THP-1 macrophages, the CCL3 level entry is “elevated”, the CCL4 level entry was “elevated”, the IL-1β level entry is reported as “concentration-dependent increases” and the TNF-α level entry was “concentration-dependent increases”. Moreover, the auditory defects entry in data set [4] is listed as “did not exhibit the auditory defects observed in ABHD12–/– mice”. For the same molecule, the toxicity in mice entry in [5] (treatment for several weeks) is recorded as “without overt signs of toxicity”. Further, the “total exposure levels in the periphery and brain” value in data set [5] (mice, p.o. or i.p. dosing) was 3 to 9 µM.
